Tests used:
[1] = Stability toward peptidase degradation in human serum; type: in vitro ADME
Summary of the method: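 68Ga-labelled test compound (10–30 MBq, pH 7.4) was added to pooled human serum and kept at 37 °C. Aliquots were taken at 0, 15, 30, 45, 60 and 90 min and mixed with an equal volume of ice-cold ethanol. They were held on ice for 5 min and centrifuged. Supernatant and pellet activity were counted, and the supernatant was run on radio-HPLC. Three runs per radioligand.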

[2] = tested on: A431 tumor-bearing xenograft mice; assay: PET/CT imaging, time-activity curves in A431 tumor-bearing xenograft mice; type: in vivo; conditions: TACs
Summary of the method: (§1)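 Dynamic PET over 90 min p.i., then CT at 45 kVp and 0.4 mA. […] Images reconstructed by 2D-MLEM (12 iterations, 0.5 mm voxels) with scatter and decay correction. Frames 10 × 1, 10 × 2, 6 × 5 and 3 × 10 min. Volumes of interest drawn on heart, kidneys, tumour and muscle; SUV per frame gave time-activity curves.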

[3] = as above; type: in vivo; conditions: female, BALB/c-AnN-Foxn-1^nu/nu-Rj (nude), mouse, iv, TAC
Summary of the method: as §1

logD = type: physicochemical; conditions: pH 7.4
Summary of the method: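 68Ga-labelled test compound (0.5–2 MBq) was partitioned between 1-octanol and 0.05 M phosphate buffer, pH 7.4. Tubes were shaken for 5 min and centrifuged at 13,000 rpm for 2 min. Aliquots of each phase were γ-counted. Three experiments, each in triplicate.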

[4] = tested on: A431 tumor-bearing xenograft mice; assay: Ex vivo biodistribution in A431 tumor-bearing xenograft mice
[5] = as above; conditions: mouse, intravenous, 5 MBq

In the case of `CC[C@H](C)[C@H](NC(=O)[C@@H](NC(=O)[C@H](CC(N)=O)NC(=O)[C@H](CCC(N)=O)NC(=O)[C@@H]1CCCN1C(=O)[C@@H](NC(=O)[C@H](Cc1ccc(O)cc1)NC(=O)CNC(=O)[C@H](Cc1ccc(O)cc1)NC(=O)[C@H](Cc1c[nH]c2ccccc12)NC(=O)[C@H](Cc1c[nH]cn1)NC(=O)[C@H](Cc1ccc(O)cc1)NC(=O)CCOCCOCCOCCOCCC(=O)NCCCN(CCCNC(=O)CCOCCOCCOCCOCCC(=O)NCCCC[C@@H]1NC(=O)[C@@H](Cc2ccc(O)cc2)NC(=O)[C@H](CC(=O)O)NC(=O)CNC(=O)[C@H](CCCNC(=N)N)NC1=O)CC(=O)NCCOCCOCCOCCOCCC(=O)N[C@@H](CCCCNC(=O)CC[C@H](C(=O)O)N1CCN(CC(=O)O)CCN(CC(=O)O)CC1)C(N)=O)[C@@H](C)O)C(C)C)C(=O)O` [[^68Ga]Ga-1, metal not drawn], the half-life [1] is reported as 272 min, the “time at which accumulation in tumor, muscle and heart reached the plateau phase” value [2] is reported as 15 min p.i and the SUV ([3]; muscle, SUVmuscle, under EGFR blockade (hEGF)) is reported as 0.18 ± 0.16 SUV. The SUV ([3]; muscle, SUVmuscle, without blocking) was 0.27 ± 0.16 SUV, the SUV ([3]; tumor, SUVtumor, under EGFR blockade (hEGF)) was 0.45 ± 0.44 SUV and the logD (logD) was -3.07. For the same compound, the “uptake into liver and lungs under EGFR blocking” value ([4]; co-application of hEGF) was “not reduced”, the “tumor uptake under EGFR blocking” value ([4]; co-application of hEGF, 2 h p.i.) was “did not decrease” and the “decrease of absolute tumor uptake” value ([4]; integrin blockade with excess of c(RGDyK), 120 min p.i.) was 87%. The tissue uptake at 2 h ([5]; blood) was 4.49 ± 2.17 %ID/g, the tissue uptake at 2 h ([5]; kidney) was 88 ± 28.5 %ID/g and the tissue uptake at 2 h ([5]; tumor) was 2.79 ± 1.66 %ID/g.
For `CC[C@H](C)[C@H](NC(=O)[C@@H](NC(=O)[C@H](CC(N)=O)NC(=O)[C@H](CCC(N)=O)NC(=O)[C@@H]1CCCN1C(=O)[C@@H](NC(=O)[C@H](Cc1ccc(O)cc1)NC(=O)CNC(=O)[C@H](Cc1ccc(O)cc1)NC(=O)[C@H](Cc1c[nH]c2ccccc12)NC(=O)[C@H](Cc1c[nH]cn1)NC(=O)[C@H](Cc1ccc(O)cc1)NC(=O)CCOCCOCCOCCOCCOCCOCCC(=O)NCCCN(CCCNC(=O)CCOCCOCCOCCOCCOCCOCCC(=O)NCCCC[C@@H]1NC(=O)[C@@H](Cc2ccccc2)NC(=O)[C@H](CC(=O)O)NC(=O)CNC(=O)[C@H](CCCNC(=N)N)NC1=O)CC(=O)NCCOCCOCCOCCOCCC(=O)N[C@@H](CCCCNC(=O)CC[C@H](C(=O)O)N1CCN(CC(=O)O)CCN(CC(=O)O)CC1)C(N)=O)[C@@H](C)O)C(C)C)C(=O)O` [[^68Ga]Ga-2, metal not drawn], the half-life [1] was 237 min and the logD (logD) was -3.44.
